Experimental data pooled from the literature.
Compare with care: the assays were run in different laboratories.
Target: Serine/threonine-protein kinase TAO2 (TAOK2, Homo sapiens, UniProt Q9UL54)
Sequence (Q9UL54 1-1235, as in one of the studies): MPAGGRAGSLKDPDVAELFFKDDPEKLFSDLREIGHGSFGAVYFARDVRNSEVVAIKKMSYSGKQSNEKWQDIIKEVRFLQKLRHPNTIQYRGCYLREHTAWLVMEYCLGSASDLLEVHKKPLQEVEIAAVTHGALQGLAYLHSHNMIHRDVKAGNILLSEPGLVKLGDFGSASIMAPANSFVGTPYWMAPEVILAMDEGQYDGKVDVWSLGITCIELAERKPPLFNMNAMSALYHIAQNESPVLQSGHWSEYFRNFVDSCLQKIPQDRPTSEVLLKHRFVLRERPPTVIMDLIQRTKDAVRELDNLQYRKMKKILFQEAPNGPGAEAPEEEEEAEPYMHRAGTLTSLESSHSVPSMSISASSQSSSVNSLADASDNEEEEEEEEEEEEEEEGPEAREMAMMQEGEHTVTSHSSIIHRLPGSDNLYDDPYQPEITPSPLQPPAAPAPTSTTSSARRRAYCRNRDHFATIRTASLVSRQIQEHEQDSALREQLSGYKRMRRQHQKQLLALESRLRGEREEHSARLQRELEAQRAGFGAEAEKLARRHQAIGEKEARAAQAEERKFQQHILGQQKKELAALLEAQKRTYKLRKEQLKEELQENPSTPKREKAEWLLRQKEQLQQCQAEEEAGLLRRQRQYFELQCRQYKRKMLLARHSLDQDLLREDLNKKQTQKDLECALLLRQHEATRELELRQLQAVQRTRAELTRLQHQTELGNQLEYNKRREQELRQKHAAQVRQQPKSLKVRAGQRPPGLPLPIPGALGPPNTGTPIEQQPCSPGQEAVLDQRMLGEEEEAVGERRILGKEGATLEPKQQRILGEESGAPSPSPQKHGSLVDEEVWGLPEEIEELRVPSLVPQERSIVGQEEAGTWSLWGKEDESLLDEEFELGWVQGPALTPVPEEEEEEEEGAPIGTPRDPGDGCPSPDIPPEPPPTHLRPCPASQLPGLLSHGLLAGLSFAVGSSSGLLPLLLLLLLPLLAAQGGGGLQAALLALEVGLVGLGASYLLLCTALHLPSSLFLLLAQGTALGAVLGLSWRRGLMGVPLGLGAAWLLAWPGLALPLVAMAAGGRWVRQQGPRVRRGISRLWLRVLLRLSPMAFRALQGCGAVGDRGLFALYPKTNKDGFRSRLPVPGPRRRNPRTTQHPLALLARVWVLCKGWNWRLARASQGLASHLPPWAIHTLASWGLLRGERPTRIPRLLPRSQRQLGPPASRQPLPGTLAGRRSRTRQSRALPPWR

SMILES	read-out	technique	concentration	remaining binding
Cc1nc(Cc2cccc(C(F)(F)F)c2)sc1-c1ccc(C(N)=O)nc1	cell-free assay	competition with immobilised ligand	1 µM	86%
CN(C)c1nccc(-c2cnn3ncccc23)n1	binding		1 µM	85%
Nc1ncc2c(n1)-c1c([nH]c3ccc(C#CC4CC4)cc13)CCCC2	binding	competition with immobilised ligand	1 µM	90%
CCCCN(CCCC)C(=O)CN1C[C@H](c2cc(OC)c3c(c2)OCO3)[C@@H](C(=O)O)[C@@H]1CC(C)(C)CCC	cell-free assay	competition with immobilised ligand	1 µM	71.1%
N[C@H]1CCN(c2nccc(-c3cnn4ncccc34)n2)C1	binding		1 µM	52%
COc1cnc(Nc2cccc(S(N)(=O)=O)c2)nc1N1CCN(c2ccccc2)CC1	binding	competition with immobilised ligand	1 µM	86%
CN(C)c1nccc(-c2cnc3ncccn23)n1	binding		1 µM	76%
CCN1CCN(Cc2ccc(C(=O)Nc3ccc(C)c(Oc4ccc5c(c4)CC(=O)N5)c3)cc2C(F)(F)F)CC1	binding	competition with immobilised ligand	1 µM	100%
O=C(c1ccc(Nc2ncc(Cl)c(-c3ccc(Cl)s3)n2)cc1)N1CCC(N2CCCC2)CC1	binding	competition with immobilised ligand	1 µM	65%
C[C@@H](c1ccc(-n2cnc3c(N)ncnc32)cc1)N1CCc2nn(C)c(Cc3ccccc3)c2C1=O	binding	competition with immobilised ligand	0.1 µM	70%
F[C@@H]1CCN(c2nccc(-c3cnn4ncccc34)n2)C1	binding		1 µM	100%
CN(C)C(=O)Cn1cc(-c2nc([C@@](C)(c3ccc(-c4cnc(N)nc4)cc3)C3CC3)no2)cn1	cell-free assay	competition with immobilised ligand	1 µM	81%
CN(C)c1ncc(F)c(-c2cnn3ncccc23)n1	binding		1 µM	79%
O=C(NCCCN1CCOCC1)c1ccc(Nc2ncc(Cl)c(-c3ccc(Cl)s3)n2)cc1	binding	competition with immobilised ligand	1 µM	69%
CNCc1ccccc1-c1csc([C@H](C)Nc2nc(C)nc3cc(OC)c(OC)cc23)c1	cell-free assay	competition with immobilised ligand	1 µM	90%
Cc1cnn2ncc(-c3ccnc(N(C)C)n3)c2c1	binding		1 µM	94%
O=C(O)[C@H]1[C@H](Cn2nnc3ccccc3c2=O)CC[C@@H]1C(=O)c1ccc(OCCC2CCOCC2)cc1	cell-free assay	competition with immobilised ligand	1 µM	100%
COc1ccnn2ncc(-c3ccnc(N(C)C)n3)c12	binding		1 µM	85%
O=S(=O)(NC1CCC(c2cc(F)ccc2F)(S(=O)(=O)c2ccc(Cl)cc2)CC1)C(F)(F)F (stereo not shown)	cell-free assay	competition with immobilised ligand	1 µM	100%
O=C(c1ccc(Nc2ncc(Cl)c(-c3cc4ccccc4s3)n2)cc1)N1CCC(N2CCCC2)CC1	binding	competition with immobilised ligand	1 µM	66%
Cc1nc(C2CCN(C(=O)c3ccc(OC(F)(F)F)cc3N)CC2)c2ncc(N3CCN(C)CC3)cc2n1	cell-free assay	competition with immobilised ligand	1 µM	100%
O=C(Nc1c[nH]nc1C(=O)NC1CCNCC1)c1cc(F)cc(F)c1	binding	competition with immobilised ligand	1 µM	61%
